pKd, pKi: −log10 of the molar value.
Tests used:
Mus musculus [1] = species: Mus musculus; assay: Dissociation constant [316(nM)] in mouse isolated vas deferens using the cannabinoid receptor agonist.; type: functional, organism-based
How it was run: (§1)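 Mouse isolated vas deferens. Antagonist tested at the stated concentration against WIN55,212-2 inhibition of electrically evoked contractions. Drugs dispersed in saline with two parts Tween 80 by weight, with Tween 80 as the reference. Dose ratio (95% confidence limits) from a symmetrical 2+2 dose parallel line assay. Kd from (x−1) = B/Kd.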

Cannabinoid receptor 2 = Cannabinoid receptor 2 (Mus musculus, UniProt P47936); assay: Binding affinity against Cannabinoid receptor 2 in mouse spleen; type: tissue-based
Sequence of Cannabinoid receptor 2 (P47936 whole entry): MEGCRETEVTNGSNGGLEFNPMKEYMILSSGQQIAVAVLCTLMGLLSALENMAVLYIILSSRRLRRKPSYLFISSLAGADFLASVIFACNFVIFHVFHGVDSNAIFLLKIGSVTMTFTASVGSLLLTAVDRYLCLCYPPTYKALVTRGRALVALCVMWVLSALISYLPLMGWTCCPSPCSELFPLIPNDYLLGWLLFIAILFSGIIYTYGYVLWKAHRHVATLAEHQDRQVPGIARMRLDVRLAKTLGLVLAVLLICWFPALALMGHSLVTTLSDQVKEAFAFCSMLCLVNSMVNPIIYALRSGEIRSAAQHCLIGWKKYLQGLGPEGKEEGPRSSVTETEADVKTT
How it was run: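 Membranes from frozen mouse spleen (CB2), about 50 μg, prepared in silanized tubes. Incubated 1 h at 30 °C in TME with 0.1% fatty-acid-free BSA, 0.8 nM [3H]2 and varying ligand concentrations. Filtration, four ice-cold washes with buffer containing 0.5% BSA, then scintillation counting. Nonspecific binding defined with 100 nM 2. Three independent experiments in duplicate, normalized to specific binding; 95% confidence limits.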

Cannabinoid receptor 1 = Cannabinoid receptor 1 (Rattus norvegicus, UniProt P20272); assay: Binding affinity against Cannabinoid receptor 1 in rat forebrain
Sequence of Cannabinoid receptor 1 (P20272 whole entry): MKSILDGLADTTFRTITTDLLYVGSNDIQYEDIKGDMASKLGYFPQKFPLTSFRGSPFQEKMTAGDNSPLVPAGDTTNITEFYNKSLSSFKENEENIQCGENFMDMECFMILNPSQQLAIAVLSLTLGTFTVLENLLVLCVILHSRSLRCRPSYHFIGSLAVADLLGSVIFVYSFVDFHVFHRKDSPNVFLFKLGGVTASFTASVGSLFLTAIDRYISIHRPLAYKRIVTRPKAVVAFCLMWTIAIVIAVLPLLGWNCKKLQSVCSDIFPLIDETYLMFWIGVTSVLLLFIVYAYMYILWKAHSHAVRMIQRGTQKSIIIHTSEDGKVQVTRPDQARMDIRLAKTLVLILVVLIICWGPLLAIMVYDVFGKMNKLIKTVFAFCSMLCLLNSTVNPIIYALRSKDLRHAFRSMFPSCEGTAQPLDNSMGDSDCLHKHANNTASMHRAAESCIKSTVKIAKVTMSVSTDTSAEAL

Cavia porcellus [2] = species: Cavia porcellus; assay: Dissociation constant [1000(nM)] in myenteric plexus-longitudinal muscle of guinea pig small intestine using the cannabinoid receptor agonist.; type: functional, organism-based
How it was run: (§2)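 Guinea pig small intestine myenteric plexus-longitudinal muscle. Antagonist tested at the stated concentration against WIN55,212-2 inhibition of electrically evoked contractions. Drugs mixed with two parts Tween 80 by weight and dispersed in saline; Tween 80 served as the reference. Dose ratio from a symmetrical (2+2) dose parallel line assay on the steepest part of the curve. Kd = B/(x−1).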

[3] = target: T1, Cannabinoid receptor (Homo sapiens) (UniProt P34972+P21554); assay: Ratio of the binding affinities against rat CB1 to that of mouse CB2; activity value is 1:85; type: protein assay
T1 sequence (P21554 whole entry, looked up): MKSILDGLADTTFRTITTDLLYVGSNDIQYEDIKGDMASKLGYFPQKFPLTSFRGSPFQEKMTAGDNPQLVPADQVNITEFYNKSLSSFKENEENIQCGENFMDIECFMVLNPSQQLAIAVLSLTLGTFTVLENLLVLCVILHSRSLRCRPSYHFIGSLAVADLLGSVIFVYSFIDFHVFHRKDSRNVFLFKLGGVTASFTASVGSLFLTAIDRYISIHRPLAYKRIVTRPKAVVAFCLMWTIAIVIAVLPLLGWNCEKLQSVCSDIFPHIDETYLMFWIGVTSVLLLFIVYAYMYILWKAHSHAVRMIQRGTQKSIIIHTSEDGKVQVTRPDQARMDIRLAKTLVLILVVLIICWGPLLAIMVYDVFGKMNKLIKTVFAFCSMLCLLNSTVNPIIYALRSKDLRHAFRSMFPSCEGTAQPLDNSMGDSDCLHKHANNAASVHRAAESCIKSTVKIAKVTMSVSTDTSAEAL
T1 sequence (P34972 whole entry, looked up): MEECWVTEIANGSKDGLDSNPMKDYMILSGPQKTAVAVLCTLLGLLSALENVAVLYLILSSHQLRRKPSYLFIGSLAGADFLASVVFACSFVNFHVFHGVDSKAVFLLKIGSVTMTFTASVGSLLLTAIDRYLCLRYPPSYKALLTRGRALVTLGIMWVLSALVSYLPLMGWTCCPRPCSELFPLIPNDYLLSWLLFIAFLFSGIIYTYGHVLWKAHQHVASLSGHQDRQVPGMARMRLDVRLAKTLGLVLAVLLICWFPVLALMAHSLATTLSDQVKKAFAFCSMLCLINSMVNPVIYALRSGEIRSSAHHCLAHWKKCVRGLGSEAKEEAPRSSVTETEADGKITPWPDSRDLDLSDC

Mus musculus [4] = species: Mus musculus; assay: Dissociation constant [31.6(nM)] in mouse isolated vas deferens using the cannabinoid receptor agonist.; type: functional, organism-based; how it was run: as §1
Cavia porcellus [5] = species: Cavia porcellus; assay: Dissociation constant [100(nM)] in myenteric plexus-longitudinal muscle of guinea pig small intestine using the cannabinoid receptor agonist.; type: functional, organism-based; how it was run: as §2
[6] = target: T1, Cannabinoid receptor (Homo sapiens); assay: Ratio of the binding affinities against rat CB1 to that of mouse CB2; activity value is 1:7.2; type: protein assay
[7] = target: T1, Cannabinoid receptor (Homo sapiens); assay: Ratio of the binding affinities against rat CB1 to that of mouse CB2; activity value is 1:17; type: protein assay
[8] = test system: Cannabinoid receptor CB1 (Rattus norvegicus) and CB2 (Mus musculus); assay: Ratio of the binding affinities against rat CB1 to that of mouse CB2; activity value is 1:2.7
[9] = test system: Cannabinoid receptor CB1 (Rattus norvegicus) and CB2 (Mus musculus); assay: Ratio of the binding affinities against rat CB1 to that of mouse CB2; activity value is 1:37
Mus musculus [10] = species: Mus musculus; assay: Dissociation constant [1000(nM)] in mouse isolated vas deferens using the cannabinoid receptor agonist.; type: functional, organism-based; how it was run: as §1

| SMILES | pKi (Cannabinoid receptor 2) | pKi (Cannabinoid receptor 1) | pKd (Cavia porcellus [2]) | other results |
| --- | --- | --- | --- | --- |
| Cc1c(C(=O)NN2CCCCCC2)nn(-c2ccc(Cl)cc2Cl)c1-c1ccc(Br)cc1 | 6.67 | 8.11 | 9.42 | pKd (Mus musculus [1]): 8.17; Ratio [3]: 28 |
| Cc1c(C(=O)NN2CCCCC2)nn(-c2ccc(Cl)cc2Cl)c1-c1ccc(Cl)cc1 [RIMONABANT] |  |  |  | pKd (Mus musculus [4]): 8.70; pKd (Cavia porcellus [5]): 9.60 |
| Cc1c(C(=O)NC2CCCCC2)nn(-c2ccc(Cl)cc2Cl)c1-c1ccc(Br)cc1 | 6.00 | 7.93 |  | Ratio [6]: 87 |
| Cc1c(C(=O)NN2CCCCC2)nn(-c2ccc(Cl)cc2Cl)c1-c1ccc(N)cc1 | 6.02 | 7.09 |  | pKd (Mus musculus [1]): 7.37; pKd (Cavia porcellus [5]): 8.58 |
| CCc1c(C)c(C(=O)NN2CCCCC2)nn1-c1ccc(Cl)cc1Cl | 6.13 | 6.74 |  |  |
| Cc1c(C(=O)NN2CCCCC2)nn(-c2ccc(Cl)cc2Cl)c1-c1ccccc1I | 6.24 | 7.27 | 8.23 | pKd (Mus musculus [4]): 8.11 |
| Cc1c(C(=O)NN2CCCCC2)nn(-c2ccc(Cl)cc2Cl)c1-c1ccc([N+](=O)[O-])cc1 | 6.60 | 7.24 | 8.54 | pKd (Mus musculus [1]): 8.27 |
| Cc1c(C(=O)N(C)C2CCCCC2)nn(-c2ccc(Cl)cc2Cl)c1-c1ccc(Br)cc1 | 5.90 | 7.12 |  |  |
| Cc1c(C(=O)NN2CCCCC2)nn(-c2ccc(Cl)cc2Cl)c1-c1ccc(Br)cc1 | 5.84 | 7.77 |  | pKd (Mus musculus [4]): 8.58; Ratio [3]: 85; pKd (Cavia porcellus [5]): 9.49 |
| Cc1c(C(=O)NN2CCCCC2)nn(-c2ccc(Cl)cc2Cl)c1-c1ccc(I)cc1 |  |  |  | pKd (Mus musculus [4]): 9.30; pKd (Cavia porcellus [5]): 9.66 |
| Cc1c(C(=O)NN2CCCCC2)nn(-c2ccc(Cl)cc2Cl)c1-c1ccccc1N | 6.03 | 6.46 |  | pKd (Mus musculus [10]): 6.93; pKd (Cavia porcellus [5]): 7.95; Ratio [8]: 2.7 |

Now from value to compound, other results behind:

| pKi (Cannabinoid receptor 2) | pKi (Cannabinoid receptor 1) | pKd (Cavia porcellus [2]) | SMILES | other results |
| --- | --- | --- | --- | --- |
| 5.61 | 7.27 |  | Cc1c(C(=O)NN2CCOCC2)nn(-c2ccc(Cl)cc2Cl)c1-c1ccc(Br)cc1 |  |
| 6.66 |  | 8.15 | Cc1c(C(=O)NN2CCCCC2)nn(-c2ccc(Cl)cc2Cl)c1-c1ccccc1 | pKd (Mus musculus [1]): 7.55 |
| 5.17 | 7.51 |  | Cc1c(C(=O)Nc2ccccc2)nn(-c2ccc(Cl)cc2Cl)c1-c1ccc(Br)cc1 | Ratio [7]: 217 |
| 4.72 | 5.95 |  | Cc1c(C(=O)NCCO)nn(-c2ccc(Cl)cc2Cl)c1-c1ccc(Br)cc1 |  |
| 6.16 | 6.59 | 8.22 | Cc1c(C(=O)NN2CCCCC2)nn(-c2ccc(Cl)cc2Cl)c1-c1ccccc1[N+](=O)[O-] | pKd (Mus musculus [1]): 7.60; Ratio [8]: 2.7 |
| 5.34 | 6.90 | 8.33 | Cc1c(C(=O)N2CCCCC2)nn(-c2ccc(Cl)cc2Cl)c1-c1ccc(Br)cc1 | Ratio [9]: 37; pKd (Mus musculus [10]): 6.76 |
| 6.08 |  |  | Cc1c(C(=O)NN2CCCCC2)nn(-c2ccc(Cl)cc2)c1-c1ccc(Cl)cc1 |  |
| 5.63 | 6.49 | 7.91 | Cc1c(C(=O)N2CCN(C)CC2)nn(-c2ccc(Cl)cc2Cl)c1-c1ccc(Br)cc1 | pKd (Mus musculus [10]): 6.49 |
